Consider 6 compounds from ChEMBL document CHEMBL1138784, “Rational design, synthesis, and biological evaluation of bis(pyrimido[5,6,1-de]acridines) and bis(pyrazolo[3,4,5-kl]acridine-5-carboxamides) as new anticancer agents” (J Med Chem, 2004).

For test [1], the system named is Nucleic Acid. Put plainly: Binding site preference is determined as the ratio of AT to GC.
Test [2] relates to Nucleic Acid. Put plainly: Binding site preference is determined as the ratio of Poly (dA-dT)2 to Poly (dG-dC)2. It counts as nucleic-acid assay. The essentials:
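Ethidium displacement fluorometry at pH 7.0 (10 mM Na2HPO4, 10 mM NaH2PO4, 1 mM EDTA) with 1.26 μM ethidium bromide and 1 μM [poly(dA-dT)]2 or [poly(dG-dC)]2, 20 °C. Ex 546 nm, em 595 nm, drug added serially from a DMSO stock. Preference taken from the [AT]/[GC] ratio of C50 values, counted significant only below 0.7 or above 1.3.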

Another test concerns HT-29. The test can be described thus: Cytotoxicity is determined as the concentration required to inhibit the growth of human colon adenocarcinoma (HT-29) cell line. It counts as functional, cell-based.

On to `CN(C)CCNc1ccc2c(=O)n(CCN(C)C)c(=O)n3c4ccccc4c(=O)c1c23`, for which the Binding site preference in the test with Nucleic Acid [1] was determined as 0.57.
For the compound `CN(C)CCNc1ccc2c(=O)n(CCN(C)C)c(=O)n3c4ccc(O)cc4c(=O)c1c23`, the Binding site preference with Nucleic Acid [1] was 0.25.
In the case of `CN(C)CCn1c(=O)c2ccc(NCCN(C)CCNc3ccc4c(=O)n(CCN(C)C)c(=O)n5c6ccc(O)cc6c(=O)c3c45)c3c(=O)c4cc(O)ccc4n(c1=O)c23`, the Binding site preference in the test with Nucleic Acid [2] is 9.1. The midpoint of inhibition in the test on HT-29, the IC50, lay at 390 nM.
For `CN(C)CCN1Nc2c3cc(O)ccc3nc3c(C(=O)NCCCN(C)CCCNC(=O)c4ccc5c6c(c7cc(O)ccc7nc46)NN5CCN(C)C)ccc1c23`, in the test with Nucleic Acid [2], the Binding site preference was 1.3. Besides, the IC50 (as a rule, the point on the concentration scale where inhibition reaches its midpoint) in the test on HT-29 was determined as 780 nM.
With `CN(C)CCn1c(=O)c2ccc(NCCCCCCCCNc3ccc4c(=O)n(CCN(C)C)c(=O)n5c6ccccc6c(=O)c3c45)c3c(=O)c4ccccc4n(c1=O)c23`, in the test with Nucleic Acid [2], the Binding site preference turned out to be 41. Further, in the test with HT-29, the midpoint of inhibition, the IC50, lay at 360 nM.
The like results for `CN(C)CCn1c(=O)c2ccc(NCCN(C)CCN(C)CCNc3ccc4c(=O)n(CCN(C)C)c(=O)n5c6ccccc6c(=O)c3c45)c3c(=O)c4ccccc4n(c1=O)c23` were, in that order, 84 and 390 nM.
